The text below walks through data of publication PMC11734723 (Science Advances, 2025).

Test [1] deals with Cch-induced ER Ca2+ release. As to the kind of experiment: Carbachol-induced ER Ca2+ release in TRPC-overexpressing HEK293 cells. It is filed as cell-based. To be noted: ELP-004 1 nM to 100 μM.
A further test deals with T1, mouse TRPC4β (Mus musculus, UniProt Q9QUQ5).
T1 sequence (Q9QUQ5 1-890 isoform Q9QUQ5-2): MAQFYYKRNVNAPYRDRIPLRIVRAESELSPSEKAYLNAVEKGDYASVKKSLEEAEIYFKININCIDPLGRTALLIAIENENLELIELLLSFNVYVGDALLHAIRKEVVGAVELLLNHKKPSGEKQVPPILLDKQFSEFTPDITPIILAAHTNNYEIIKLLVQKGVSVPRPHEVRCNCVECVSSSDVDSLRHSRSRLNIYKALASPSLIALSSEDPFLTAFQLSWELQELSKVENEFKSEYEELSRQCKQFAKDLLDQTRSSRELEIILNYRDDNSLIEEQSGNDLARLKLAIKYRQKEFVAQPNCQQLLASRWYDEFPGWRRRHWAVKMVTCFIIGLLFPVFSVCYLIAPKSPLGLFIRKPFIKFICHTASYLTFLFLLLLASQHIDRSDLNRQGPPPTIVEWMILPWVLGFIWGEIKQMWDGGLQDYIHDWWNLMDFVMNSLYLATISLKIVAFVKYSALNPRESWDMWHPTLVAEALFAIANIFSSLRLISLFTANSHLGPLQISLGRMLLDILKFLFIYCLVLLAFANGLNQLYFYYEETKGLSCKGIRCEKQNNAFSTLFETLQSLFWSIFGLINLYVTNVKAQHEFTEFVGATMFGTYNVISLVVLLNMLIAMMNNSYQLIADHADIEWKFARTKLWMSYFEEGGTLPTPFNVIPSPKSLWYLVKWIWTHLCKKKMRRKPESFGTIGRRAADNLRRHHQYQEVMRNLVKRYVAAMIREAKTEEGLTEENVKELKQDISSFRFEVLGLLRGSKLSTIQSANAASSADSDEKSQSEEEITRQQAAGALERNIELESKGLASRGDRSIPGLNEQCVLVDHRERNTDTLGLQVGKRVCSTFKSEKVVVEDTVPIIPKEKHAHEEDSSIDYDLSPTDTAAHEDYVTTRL
As to the kind of experiment: Whole-cell patch clamp of Englerin A-induced TRPC4 currents in HEK293 cells. It is filed as cell-based. The following applies: for decrease of EA-induced TRPC4 current 45 s after the peak: EA 30 nM. In a few lines: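 Whole-cell recordings were made from HEK293 cells transiently expressing mouse TRPC4β, using ramps from −100 to +100 mV (200 ms, every 5 s; holding 0 mV). Pipette: CsCl with BAPTA (free Ca²⁺ 400 nM), pH 7.2; bath pH 7.4. After ~30 s in nominally Ca²⁺-free bath, Englerin A (30 nM) was applied. About 10 s after peak, Englerin A plus test compound (10, 30, 100 or 1000 nM) was perfused for ~90–100 s. Currents were read at ±100 mV.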
(In general: The patch-clamp technique gives a direct electrical read-out from membranes.)

The test system of the next test is murine BMSMCs. As to the kind of experiment: Basal intracellular Ca2+ during osteoclastogenesis of murine BMSMCs. To be noted: ELP-004 100 nM. Type of test: cell-based, mouse. The method in brief: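 C57Bl/6 bone marrow/spleen myeloid cells were grown in αMEM, 10% FBS, and mCSF (50 ng/ml). RANKL (1 or 100 ng/ml) was added at 24 h. After 2–3 days, TNFα (2 ng/ml), LTB4 (50 nM) and test compound (100 nM) were added as indicated, with media refreshed every 3–5 days. On days 1, 7, 14 and 21, cells were Fura2-loaded (2 µM, 30 min, RT; 30 min de-esterification) in pH 7.2 buffer. Basal Ca²⁺ was read as the 340/380 ratio.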

Test [2] concerns NFATc1 nuclear translocation. As to the kind of experiment: NFATc1 nuclear translocation. It is filed as cell-based, mouse. To be noted: ELP-004 100 nM. The method in brief:
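Murine BMSMC cultures were sampled at 24 h and on days 7, 14 and 21. Cells were fixed in 3.7% PFA (10 min, RT), antigen-retrieved in tris/urea (pH 9.5, 95°C, 10 min), permeabilised in 0.2% Tween 20 and blocked in 1% BSA plus glycine. Anti-NFATc1 (clone 7A6, 200 ng/ml) was applied overnight at 4°C, then Alexa Fluor 488 secondary (2 µg/ml, 1 h) with 7-AAD counterstain. Nuclear colocalisation was assessed by confocal microscopy.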

As for `CCC(=O)N(C)c1ccc(Cl)c(Cl)c1` [ELP-004], in test [1], the “effect on Cch-induced ER Ca2+ release” value is on record as “no effect”. Moreover, the “decrease of EA-induced TRPC4 current 45 s after the peak” value was 37% at mouse TRPC4β (10 nM ELP-004, +100 mV) and 58% at mouse TRPC4β (10 nM ELP-004, −100 mV). At mouse TRPC4β (1 μM ELP-004), the “inhibition of EA-induced TRPC4 currents” value is recorded as “lost its inhibitory action”. Also, the “inhibition of EA-induced TRPC4 currents at higher concentrations” value at mouse TRPC4β (30 and 100 nM ELP-004 versus 10 nM) was “did not show stronger inhibitory effects”. Further, the “effect on Ca2+ elevation” value in the test on murine BMSMCs (LTB4 (50 nM)/RANKL (1 ng/ml)) and with murine BMSMCs (TNFα (2 ng/ml)/RANKL (1 ng/ml)) was “significantly attenuated” in each case. Besides, the “effect on basal Ca2+ levels” value in the test with murine BMSMCs (RANKL-induced (100 ng/ml), days 1-21) is “no significant effect”. The “changes in NFAT localization” value in test [2] (BMSMC-derived macrophages (mCSF only)) and in test [2] (low RANKL alone (1 ng/ml)) was “No significant changes” each time. Moreover, the “effect on NFAT nuclear localization” value in test [2] (LTB4/RANKL) and in test [2] (TNFα/RANKL) was “blocked” each time. Further, the “effect on NFAT translocation” value in test [2] (RANKL-induced (100 ng/ml)) is on record as “no effect”.
